Shown are actives, neighbours in structure and some others; about 3% of the full set was active somewhere.
S1P3 ag – activates the human S1P3 receptor. Q99500. S1P3 NFAT-BLA reporter cells, agonism, FRET ratio; relative to 1 µM S1P, basal subtracted. activation, % at 4.5 µM. hit rate 0.1% among 60,000. AID 373;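 active = activation above the screen-wide mean plus 3 SD, cut at about 4.5% in these data, passing the limit was not always enough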
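Assay system: stable CHO line with human S1P3, Gα16, NFAT-BLA reporter; Detection: FRET β-lactamase substrate fluorescence, excitation 405 nm, 460/535 nm emission ratio, background-subtracted; Read-out: percent activation versus median 1 µM S1P response, basal-subtracted, per plate; Incubation: cells plated overnight, compound 4 h 37 °C, substrate 2 h RT.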
HTR1A agonist – activates the human 5-HT1a serotonin receptor | activation, % at 10 µM | P08908 | CHO 5-HT1a Ga15 NFAT-bla reporter, FRET ratio; 0% basal, 100% maximal reference agonist | AID 567 | hit rate 0.56% among 65,000;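 active = activation above the screen-wide mean activation plus 3 SD, cut at about 19% in these data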;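 also: 0% = DMSO wells and 100% = 5-CT at EC100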
Target sequence (P08908 whole entry, looked up): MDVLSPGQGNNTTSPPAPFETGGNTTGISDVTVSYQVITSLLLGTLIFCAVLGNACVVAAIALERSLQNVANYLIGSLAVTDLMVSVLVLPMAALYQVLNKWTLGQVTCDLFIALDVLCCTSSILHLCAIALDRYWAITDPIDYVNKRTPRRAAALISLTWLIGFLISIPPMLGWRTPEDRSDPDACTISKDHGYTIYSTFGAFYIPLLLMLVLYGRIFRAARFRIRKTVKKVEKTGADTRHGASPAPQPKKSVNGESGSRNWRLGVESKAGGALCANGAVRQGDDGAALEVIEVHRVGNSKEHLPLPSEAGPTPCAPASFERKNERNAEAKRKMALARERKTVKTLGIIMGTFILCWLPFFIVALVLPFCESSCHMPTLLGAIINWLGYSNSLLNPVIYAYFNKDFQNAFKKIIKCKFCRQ
5-HT1A blocker – 5-HT1a (human) receptor antagonism; P08908; CHO 5-HT1a Ga15 NFAT-bla reporter, antagonist mode; inhibition, % at 10 µM; hit rate 0.68% among 62,000; AID 612;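 active = inhibition above the mean of all tested compounds plus 3 SD, cut at about 43% in these data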;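 also: receptor stimulated by 5-CT agonist at 100 nM near EC80; beta-lactamase reporter measured by ratiometric fluorescence of a cleavable substrate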
S1P1 ag-PAM – activates or potentiates agonism at human S1P1 receptor. activation, % at 9.5 µM. S1P1 CRE-bla cells, forskolin, beta-lactamase FRET, potentiator mode; S1P1 agonist co-added at EC20, 2 nM; 100% = saturating reference agonist, 0% = basal. hit rate 0.57% among 56,000;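 active = activation above a cutoff set at the mean activation of all tested compounds plus 3 SD, cut at about 54% in these data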;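 also: forskolin at 4 µM as EC80 and the EC20 agonist is SEW2871; 100% = SEW2871 at its EC100 plus forskolin at EC80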
5HT1E ag – 5-HT1E (human) receptor agonism | P28566 | activation, % at 6 µM | CHO 5-HT1E Ga15 NFAT-bla reporter, FRET; 0% DMSO wells, 100% control agonist wells | hit rate 0.69% among 65,000;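 active = activation above a set limit, the screen-wide mean activation plus 3 SD, cut at about 8.5% in these data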;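 also: 100% = positive control agonist at 1 µM giving full maximal response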
5HT1E antag – blocks the human 5-HT1E serotonin receptor. P28566. CHO 5-HT1E Ga15 NFAT-bla reporter, FRET, antagonist. inhibition, % at 6 µM. hit rate 0.99% among 65,000;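 active = inhibition above a set limit, the mean inhibition across every tested compound plus 3 SD, cut at about 29% in these data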;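 also: signal is the 460 over 535 nm emission ratio of beta-lactamase substrate; 0% = agonist plus DMSO wells and 100% = wells without agonist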
Numbers without * were called inactive; . = no result given.

SMILES	S1P3 ag	HTR1A agonist	5-HT1A blocker	S1P1 ag-PAM	5HT1E ag	5HT1E antag
CCOc1ccc(-c2nnc(-c3cccs3)o2)cc1OCC	0.1	1.1	-4.6	103.5*	0.5	-7.5
CCOc1ccc(NC(=O)CCN2CCN(c3ccccc3)CC2)cc1	-1.9	3.4	68.2*	-17.1	0.0	23.4
COc1ccc(/C=N/n2cncn2)cc1CSc1ccccn1	-4.9	-0.5	.	-14.6	16.1*	-7.6
CCN=c1scc(-c2ccc3c(c2)NC(=O)CO3)n1N=C1CCCC1	-0.7	-2.5	-0.9	63.5*	0.5	1.1
CC1CN(C2CCN(S(=O)(=O)c3ccccc3)CC2)CC(C)O1 (centres undefined)	-3.5	-0.7	.	10.9	-0.7	52.3*
CC1=CC(C)(C)Nc2ccc(OC(=O)c3ccco3)cc21	-1.7	24.6*	40.8	55.2	1.7	50.6*
Cc1ccc(Cn2cccc(NC(=O)c3ccco3)c2=O)cc1	0.4	-0.4	8.4	-10.7	-0.4	1.6
CC(C)Oc1ccc(C(=O)Nc2ccc(N3CCCC3)cc2)cc1	-2.4	50.4*	2.9	17.6	2.1	-12.5
O=C(NCCCN1CCN(c2cccc(Cl)c2)CC1)c1cccc(N2CCCC2=O)c1	.	2.0	89.0*	.	2.0	-0.1
c1ccc(-c2nnc3n2N=C(c2ccc4c(c2)OCO4)CS3)nc1	-1.0	-1.0	.	3.7	-0.8	2.1
O=C(COc1ncnc2ccccc12)NCCCN1CCCC1=O	0.3	-3.5	0.1	-15.6	-0.2	9.9
Cn1c(=O)c2cc(S(=O)(=O)N3CCC(c4ccccc4)CC3)ccc2n(C)c1=O	-0.9	-2.5	15.2	.	-0.3	6.8
CC(C)n1c(=NC(=O)c2ccco2)c(C#N)cc2c(=O)n3ccccc3cc21	1.8	29.1*	-6.5	-104.6	9.2*	3.9
COc1ccc(-c2cc(C(=O)Nc3ccccc3SC)no2)cc1OC	-1.3	1.6	-14.1	-6.2	0.7	-14.8
COc1ccccc1N1CCN(Cc2cccc(OC)c2OC)CC1	-1.8	-2.2	40.5	-11.7	3.4	-0.2
CC1=C(C)CS(=O)N(S(=O)(=O)c2ccc(Cl)cc2)C1 (centres undefined)	-1.2	-4.4	47.3*	18.9	0.2	-0.6
CC1CCC(C(C)C)C(OC(=O)CSc2n[nH]c(=O)[nH]c2=O)C1 (centres undefined)	-0.4	-1.8	-7.1	-0.8	0.5	-7.7
COC(=O)Nc1nc(C)c(C(=O)N(C)C)s1	-0.3	19.4*	2.5	2.6	-0.6	-2.3
COCCn1c(C)cc(C(=O)CSc2nnc(-c3cccnc3)n2-c2ccccc2F)c1C	-0.3	0.4	-4.2	98.0*	0.6	-4.9
CC1(C)Cc2cccc(OCC(O)CNCc3ccccn3)c2O1 (centres undefined)	-1.5	-0.8	20.6	14.3	0.0	10.3
COC(=O)c1[nH]c2cc(OC)ccc2c1NC(=O)c1ccc2c(c1)OCO2	.	114.8*	-4.2	.	0.8	-10.0
Cc1cc(OCc2nn[nH]n2)c2c(C)c(Cc3ccccc3)c(=O)oc2c1	-0.4	5.3	-7.3	-7.8	-0.1	-12.1
COCCN1Cc2cccc(C(=O)NCc3ccccn3)c2C1=O	-1.0	-2.4	-1.9	-14.4	-0.4	0.0
Cc1nn(C)c(C)c1NS(=O)(=O)c1ccccc1	-0.3	-0.9	-9.5	-24.3	-0.2	6.2
N#Cc1c(N)n(CCOC(=O)c2cccc(Br)c2)c2nc3ccccc3nc12	1.6	30.6*	.	-89.7	5.1	6.3
SMILES	S1P3 ag	HTR1A agonist	5-HT1A blocker	S1P1 ag-PAM	5HT1E ag	5HT1E antag
Cc1ccc(S(=O)(=O)N2CCN(c3nc(C)c4c(c3C#N)CC(C)(C)OC4)CC2)cc1	-4.0	1.6	.	7.7	0.5	22.9
CCN(CC)c1nc(Nc2ccccc2)nc(Oc2ccc(=O)[nH]n2)n1	-2.1	-4.2	13.8	-15.4	-0.2	22.2
CC12CC(c3ccccc3O1)C(C(=O)NCc1ccccc1)C(=O)N2 (centres undefined)	-0.1	-2.9	4.3	-8.1	1.3	-22.2
OC1CCCN(c2c3c(nc4cc(-c5cccc(Cl)c5)nn24)CCC3)C1 (centres undefined)	.	1.1	7.3	.	-0.7	38.2*
O=C(Nc1nc(-c2ccc(Cl)s2)cs1)c1ccncc1	-1.1	-5.2	21.0	125.6*	0.5	4.3
CCOC(=O)c1[nH]c2c(c1C)C(=O)CC(c1ccco1)C2 (centres undefined)	-0.8	-1.2	53.1*	-9.7	-0.3	74.5*
CCn1nc(C(=O)OCc2c(C)noc2C)c2ccccc2c1=O	-0.7	-1.0	11.4	-22.3	-0.4	29.5*
O=C(Nc1nc(-c2cc(Cl)sc2Cl)cs1)c1cccs1	-0.2	279.4*	49.1*	34.8	1.1	-1.2
N[C@@H](Cc1ccc(O)c(I)c1)C(=O)O	-0.9	1.9	.	5.8	0.0	-6.2
Cn1cc(/C=N/n2cnc3scc(-c4ccc(Cl)cc4)c3c2=O)c2ccccc21	-2.2	-4.9	71.1*	-16.6	-0.6	82.6*
CCCCOc1ccc(-c2nnn(C(C)(C)C(=O)OC)n2)cc1	0.4	-0.1	-10.0	1.4	0.1	-0.8
CCCCn1c(=N)n(CC(O)COc2ccc(C)cc2)c2ccccc21 (centres undefined)	-1.7	-2.8	53.1*	13.6	-0.1	-3.2
O=C(c1ccccc1)N1CCN(c2ccc(NCc3ccc4c(c3)OCO4)cc2)CC1	-0.4	-2.5	6.0	10.0	-0.5	15.3
CCOC(=O)c1ccc(N=c2sc(C(=O)OC)cc(=O)n2C2CC2)cc1	0.8	1.5	-13.1	-20.6	0.8	1.7
CCOC(=O)c1oc2ccccc2c1NC(=O)COc1cccc(OC)c1	0.5	2.0	5.0	1.7	-0.1	-1.9
CCCCOC(=O)c1[nH]c2c(c1C)C(=O)CC(c1cc(OC)c(OC)c(OC)c1)C2 (centres undefined)	-1.4	1.4	25.1	133.9*	-0.3	14.8
Cc1ccc2nsnc2c1S(=O)(=O)N(Cc1cc2cccc(C)c2[nH]c1=O)CC1CCCO1 (centres undefined)	-0.9	-1.4	9.5	-4.3	-0.9	-0.7
COc1c(C)cc(Br)cc1C(=O)Nc1cccc(-c2nc3ncccc3o2)c1	-0.3	66.2*	11.7	-17.8	0.3	14.5
CC(C)C[C@H](N)c1nnc(S(=O)(=O)Cc2cccc(F)c2)o1	-1.5	-0.7	58.5*	2.0	-0.5	19.9
N#CCCCSC1=C(C#N)C(c2ccccc2Cl)CC(=O)N1 (centres undefined)	-1.7	-2.4	-5.7	6.5	-0.5	7.1
O=c1c2nnn(Cc3ccccc3)c2ncn1-c1ccccc1	0.2	-0.5	-12.2	7.0	0.6	2.2

Compound activity as filed in PubChem.
